# Hits are enriched below; roughly 3.1% of the tested compounds scored in any of these assays.
# KCNK3 inh – human KCNK3 channel inhibition, primary screen; O14649; B-score at 10 µM; CHO-KCNK3 thallium flux, FluxOR fluorescence; stronger effect = lower value; 340,000 tested, 0.84% active;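 active = B-score under library mean minus 4 SD, starting fluorescence ratio at most library mean plus 5 SD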;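 also: more negative B-score means stronger inhibition of thallium flux through KCNK3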
# hERG rescue – compounds protecting human hERG from proarrhythmic drug block | Q12809 | CHO-hERG, FluxOR thallium flux, dofetilide IC70 present | activation (rescue from dofetilide block), less the hit threshold, % at 10 µM | 310,000 tested, 0.51% active | AID 1511;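 active = activation above the mean of controls blocked by dofetilide plus 5 SD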;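 also: thallium influx through hERG after potassium depolarization seen as dye fluorescence rise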
# KCNQ1 pot – human KCNQ1 channel potentiation or activation; 310,000 tested, 0.35% active; CHO-K1 KCNQ1, thallium flux FluxOR fluorescence; stronger effect = higher value; P51787; B-score at 10 µM;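 active = fluorescence ratio B-score, a plate-corrected score, at least three library SD, with initial intensity B-score within 5 SD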
#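 Material: CHO-K1 cells stably expressing KCNQ1. Medium: assay buffer for compound exposure, DMSO matched across wells. Reagent: K+/Tl+ depolarizing stimulus. Compound dosing: single-concentration screen. Times: 37 °C overnight plating, 90-min dark dye load, 20-min compound pretreatment. Technique: FluxOR Tl+ flux fluorescence.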
# KCNK9 inh – human KCNK9 channel inhibition; Q9NPC2; HEK293 KCNK9, FluxOR thallium flux fluorescence; stronger effect = lower value; B-score at 10 µM; 310,000 tested, 1.2% active;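 active = ratio B-score over 3 SD below the library mean, with starting fluorescence within 5 SD of its mean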;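 also: negative B-score means less thallium flux so channel inhibition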
# KCNQ1 inh – inhibitors of human KCNQ1 potassium channel; P51787; CHO-K1 KCNQ1, FluxOR thallium flux fluorescence; stronger effect = higher value; B-score at 10 µM; 310,000 tested, 1.3% active; AID 2642;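 active = compounds whose thallium flux B-score, printed positive for inhibition, exceeds three library SD while starting fluorescence stays within three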;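 also: channel opened by potassium depolarization with thallium stimulus after 20 min compound exposure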
# KCNQ1 block val – reconfirmed blocker of the human KCNQ1 potassium channel | AID 588353 | 1,600 tested, 93% active | shares compounds with KCNQ1 inh | KCNQ1 cell line, FluxOR thallium flux fluorescence | inhibition, % at 10 µM;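 active = primary screen active, with duplicate mean exceeding buffer control mean plus 3 SD of buffer wells, cut at about 28% in these data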
# CHO Tl flux – KCNQ1 inhibitor counter-screen hit in parental CHO cells; shares compounds with KCNQ1 inh; parental CHO-K1, FluxOR thallium flux fluorescence ratio; stronger effect = lower value; zero means no signal rise above baseline; fluorescence ratio (Tl flux) at 10 µM; 1,600 tested, 21% active;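 active = mean of duplicate thallium-flux fluorescence ratios in parental host cells more than 5 SD below the buffer control mean, cut at about 0.38 in these data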;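 also: ratio is peak minus minimum fluorescence divided by baseline fluorescence; actives read low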
# KCNQ1 ephys val – blocks human KCNQ1 current in automated patch clamp. 490 tested, 20% active. AID 624120. calls only at 10 µM. shares compounds with KCNQ1 inh. KCNQ1-CHO cells;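 active = KCNQ1 current drop exceeding 3 SD of negative control wells, seen in both duplicate runs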;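 also: steady state current during a 2 s step from -80 to +40 mV; negative values mean current inhibition and positive values mean potentiation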
# KCNQ2 inh – selectivity of KCNQ1 inhibitors: inhibition of rat KCNQ2 channel; shares compounds with KCNQ1 inh; KCNQ2 cells, FluxOR thallium flux fluorescence; inhibition, % at 10 µM; 1,600 tested, 71% active; AID 651746;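 active = mean percent inhibition of the KCNQ2 thallium signal more than 5 SD above the buffer-only control wells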;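 also: KCNQ2 expressed in CHO cells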
# KCNQ1 KCNE1 spec – human KCNQ1/KCNE1 inhibition in KCNQ1 specificity screen; inhibition, % at 10 µM; AID 652147; shares compounds with KCNQ1 inh; KCNQ1/KCNE1 cells, FluxOR thallium flux fluorescence; 1,600 tested, 77% active;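 active = mean percent inhibition of duplicate wells above the buffer-only control mean plus 3 SD of those controls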
# Target sequence (P51787 whole entry, looked up): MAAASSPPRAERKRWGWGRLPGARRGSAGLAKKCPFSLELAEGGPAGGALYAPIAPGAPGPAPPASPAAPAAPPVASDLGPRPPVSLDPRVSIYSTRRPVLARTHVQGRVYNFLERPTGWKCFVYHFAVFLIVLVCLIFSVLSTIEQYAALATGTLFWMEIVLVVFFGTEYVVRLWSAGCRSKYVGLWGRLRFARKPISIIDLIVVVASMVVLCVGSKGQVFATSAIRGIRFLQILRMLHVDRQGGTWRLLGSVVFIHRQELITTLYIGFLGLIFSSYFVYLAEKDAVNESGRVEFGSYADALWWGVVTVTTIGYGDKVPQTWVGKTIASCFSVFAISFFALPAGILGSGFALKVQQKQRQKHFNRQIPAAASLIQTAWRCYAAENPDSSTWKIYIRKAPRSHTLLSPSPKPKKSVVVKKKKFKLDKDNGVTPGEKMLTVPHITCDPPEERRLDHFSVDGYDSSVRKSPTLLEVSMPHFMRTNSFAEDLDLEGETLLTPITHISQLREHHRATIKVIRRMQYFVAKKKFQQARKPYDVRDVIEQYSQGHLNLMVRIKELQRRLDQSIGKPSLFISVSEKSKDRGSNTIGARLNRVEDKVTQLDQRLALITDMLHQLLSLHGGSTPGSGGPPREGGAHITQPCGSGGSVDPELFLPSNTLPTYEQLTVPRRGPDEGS
# KCNK9 inh conf – human KCNK9 inhibitor confirmation; shares compounds with KCNK9 inh; HEK293 KCNK9 cells, FluxOR thallium flux fluorescence; inhibition, % at 10 µM; 4,900 tested, 43% active;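 active = thallium signal inhibited by more than 5 SD of the compound-free buffer control wells, on both duplicate plates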
# Kir2-1 spec – tests whether KCNK9 modulators also affect mouse Kir2.1; shares compounds with KCNK9 inh; Kir2.1 cells, FluxOR thallium flux fluorescence; 4,900 tested, 4% active; inhibition, % at 10 µM; AID 492993;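 active = thallium signal drop more than 5 SD beyond the mean of the no-compound control wells, seen in both duplicate plates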;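 also: signal is fluorescence rise after thallium addition divided by baseline fluorescence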
# HEK293 Tl ctr – second counter-screen for KCNK9 modulators: effect in non-induced cells; 4,900 tested, 40% active; AID 492997; non-induced KCNK9-HEK293, FluxOR thallium flux; shares compounds with KCNK9 inh; inhibition, % at 10 µM;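 active = thallium signal drop beyond 5 SD of the untreated control mean, on both duplicate plates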
# A number is an active result; i = inactive; nt = no result shown.
SMILES,KCNK3 inh,hERG rescue,KCNQ1 pot,KCNK9 inh,KCNQ1 inh,KCNQ1 block val,CHO Tl flux,KCNQ1 ephys val,KCNQ2 inh,KCNQ1 KCNE1 spec,KCNK9 inh conf,Kir2-1 spec,HEK293 Tl ctr
Cc1ccc(C(=O)NCC(=O)OCCCn2c(=O)[nH]c3ccccc32)cc1,i,i,i,i,i,nt,nt,nt,nt,nt,nt,nt,nt
COCCCNC(=O)c1cc2c(=O)n3cc(C)ccc3nc2nc1NCC1CCCO1 (stereo unspecified),nt,i,i,i,i,nt,nt,nt,nt,nt,nt,nt,nt
Cc1c(C(C)CCCO)oc(=O)c2c1Oc1c(C)c(C(C)C[C@H](C)O)oc(=O)c1C2 (stereo partly specified),i,nt,nt,nt,nt,nt,nt,nt,nt,nt,nt,nt,nt
Clc1ccc(Oc2nc(N3CCOCC3)nc(N3CCOCC3)n2)c(C2CCCCC2)c1,i,i,i,i,6,98.5,0.369,nt,104.7%,91.0%,i,i,i
Cc1cccc(N2CCN(C(=O)COc3ccc4c(c3)CCC4)CC2)c1C,i,i,i,i,6,102,i,i,100%,109%,i,i,i
O=C(Nc1ccncc1)c1cc(-c2cccc(Br)c2)nc2ccccc12,i,i,i,i,i,nt,nt,nt,nt,nt,nt,nt,nt
Cc1nc(NS(=O)(=O)c2ccc(Cl)s2)c2c3c(sc2n1)CCCC3,i,i,i,i,7,79.0,i,nt,i,66.0%,i,i,i
CC(C)Oc1cccc(C(=O)C2CCCN(Cc3cccn3-c3ccccn3)C2)c1 (stereo unspecified),i,i,i,i,8,52,i,nt,76%,i,i,i,i
CCN1C(c2ccccc2)C(C)C(=O)C(C)C1c1ccccc1 (stereo unspecified),i,i,i,i,8,120,i,i,89%,128%,i,i,i
O=C(NN=Cc1cc(Br)c(O)c(Br)c1)c1ccccc1NS(=O)(=O)c1cccs1,i,nt,nt,nt,nt,nt,nt,nt,nt,nt,nt,nt,nt
Cc1ccc(N2CCN(C(=O)c3cc(COc4c(C)cccc4C)on3)CC2)c(C)c1,i,i,i,i,7,86,i,nt,113%,108%,i,i,i
CCOc1ccccc1C(=O)OCC(=O)Nc1cc(Cl)ccc1Oc1ccccc1,i,i,i,-8.12,8,87.0,i,nt,76.3%,106.5%,32.0%,i,39.5%
CC1=NOC(=O)/C1=C\c1ccc(-c2ccc(Cl)cc2Cl)o1,i,i,i,i,i,nt,nt,nt,nt,nt,i,i,i
COc1ccc(OC)c(-c2csc(NC(=O)CSc3ccc(Br)cc3)n2)c1,i,i,i,i,i,nt,nt,nt,nt,nt,nt,nt,nt
Cc1ccc(-c2nn(-c3ccccc3)cc2/C=N/n2c(-c3cccs3)n[nH]c2=S)cc1,i,i,i,i,i,nt,nt,nt,nt,nt,i,i,i
CCOC(=O)c1c(-c2ccccc2)csc1NC(=S)N(CC)CC,i,i,i,-8.2,7,126,i,i,106%,145%,46%,i,28%
Cc1ccc(NC2=CC(=O)CC(c3ccco3)C2)c(N)c1 (stereo unspecified),i,i,i,i,i,nt,nt,nt,nt,nt,nt,nt,nt
CCN(CC)S(=O)(=O)c1ccc(C)c(NC(=S)NC2CCCCC2)c1,i,i,i,i,i,nt,nt,nt,nt,nt,i,i,i
Cc1nn(CCc2nn[nH]n2)c2nc(-c3ccc(Br)cc3)cc(C(F)(F)F)c12,i,i,i,i,8,76.0,0.379,nt,101.3%,59.0%,i,i,i

# Bioassay records (PubChem BioAssay)
